Several values for one entry are separate records, joined by “and”; a condition that tells them apart may be missing. Equal values may be shown once.

Experimental findings from ChEMBL document CHEMBL1124248, “Preparation and antischistosomal and antitumor activity of hycanthone and some of its congeners. Evidence for the mode of action of hycanthone” (1988) are described below.

What all share (type): functional
Experiment [1] deals with Schistosoma mansoni. Kind of experiment: Day 50% survival of worms in culture of HC sensitive Schistosoma mansoni.
Experiment [2] has as its system Mus musculus. The experiment is described as follows: In vivo antitumor activity against p-388 lymphocytic leukemia in mice at 12.5 mg/kg (Duplicate value). An outline of the steps:
(§1)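 Murine P388 lymphocytic leukemia model tested by the National Cancer Institute. Compound given once daily for 9 days; activity expressed as T/C.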

Experiment [3] relates to Mus musculus. Kind of experiment: In vivo antitumor activity against p-388 lymphocytic leukemia in mice at 50 mg/kg. In a few lines: as §1
In experiment [4] the test system is Schistosoma mansoni. The experiment is described as follows: Day 50% survival of worms in culture of HC resistant Schistosoma mansoni. An outline of the steps:
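Adult HC-resistant S. mansoni were exposed in vitro and kept in culture. The value is the day by which 50% of worms were dead. Cultures were ended at different times in different experiments. Concentrations are given in M × 10^6.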

Experiment [5] has as its system Schistosoma mansoni. The experiment is described as follows: Incorporation of 6.3 M*10e6 [3H]uridine in hycanthone(HC) sensitive Schistosoma mansoni.
For experiment [6], the system named is Schistosoma mansoni. Kind of experiment: Incorporation of 1.3 M *10e6 [3H]uridine in hycanthone(HC) sensitive Schistosoma mansoni.
In experiment [7] the test system is Schistosoma mansoni. The experiment is described as follows: Incorporation of 1.3 [3H]uridine in hycanthone(HC) resistant Schistosoma mansoni. In a few lines:
(§2)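 Adult HC-resistant S. mansoni were treated in vitro, and [3H]uridine incorporation by the worms was measured. Values are % of control. Concentrations are given in M × 10^6.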

Experiment [8] relates to Mus musculus. The experiment is described as follows: In vivo antitumor activity against p-388 lymphocytic leukemia in mice at 6.25 mg/kg (Duplicate value). In a few lines:
as §1

Experiment [9] deals with Mus musculus. Kind of experiment: In vivo antitumor activity against p-388 lymphocytic leukemia in mice at 25 mg/kg (Duplicate value). An outline of the steps:
as §1

The test system of experiment [10] is Mus musculus. The experiment is described as follows: In vivo antitumor activity against p-388 lymphocytic leukemia in mice at 6.25 mg/kg. In a few lines: as §1
The subject of experiment [11] is Schistosoma mansoni. Kind of experiment: Incorporation of 5M*10e6 [3H]uridine in hycanthone(HC) sensitive Schistosoma mansoni.
The test system of experiment [12] is Schistosoma mansoni. Kind of experiment: Incorporation of 1 M *10e6 [3H]uridine in hycanthone(HC) resistant Schistosoma mansoni. An outline of the steps: as §2
Experiment [13] has as its system Schistosoma mansoni. Kind of experiment: Incorporation of 1 M *10e6 [3H]uridine in hycanthone(HC) sensitive Schistosoma mansoni.
For experiment [14], the system named is Schistosoma mansoni. Kind of experiment: Incorporation of 5M*10e6 [3H]uridine in hycanthone(HC) resistant Schistosoma mansoni. In a few lines:
as §2

In experiment [15] the test system is Schistosoma mansoni. Kind of experiment: Incorporation of 4.5M*10e6 [3H]uridine in hycanthone(HC) resistant Schistosoma mansoni. An outline of the steps:
as §2

For experiment [16], the system named is Schistosoma mansoni. The experiment is described as follows: Incorporation of 0.9 M *10e6 [3H]uridine in hycanthone(HC) sensitive Schistosoma mansoni.
The test system of experiment [17] is Schistosoma mansoni. Kind of experiment: Incorporation of 0.9 M *10e6 [3H]uridine in hycanthone(HC) resistant Schistosoma mansoni. In a few lines: as §2
Experiment [18] has as its system Schistosoma mansoni. Kind of experiment: Incorporation of 4.5 M*10e6 [3H]uridine in hycanthone(HC) sensitive Schistosoma mansoni.

What is called T/C is the ratio of treated to control. Regarding `CCN(CC)CCNc1ccc(COC(C)=O)c2sc3ccccc3c(=O)c12`, the Effect in [1] was 7 days; in [4] it was >15 days and 7 days. The T/C is 129% in experiment [2], 118% in experiment [3], 123% in experiment [8] and 125% in experiment [9]. Also, the Control in experiment [5] was 4%; in [6], 13%; in experiment [7] it was 19%.

Take `CCN(CC)CCNc1ccc(COC(=O)Nc2ccccc2)c2sc3ccccc3c(=O)c12`: the Effect in experiment [1] was 8 days; in experiment [4], 12 days. For the same molecule, the T/C in experiment [10] stood at 111%. The Control in experiment [11] turned out to be 7%; in experiment [12], 33%; in experiment [13] it was 18%; in [14], 32%.

`CCN(CC)CCNc1ccc(COC(=O)c2cc([N+](=O)[O-])cc([N+](=O)[O-])c2)c2sc3ccccc3c(=O)c12`: the values for the Effect in experiment [1] and in experiment [4] were 7 days and over 17 days, respectively. Also, the Control in experiment [15] stood at 105%; in [16], 50%; in experiment [17] it was 95%; in experiment [18], 0%.
